pIC50: −log10 of the molar value. Active and inactive are the calls of the source. The rule behind the calls is not given here.
Tests used:
[1] = Inhibition of bovine alpha chymotrypsin; design: species or system Bos taurus
How it was run: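 Bovine pancreatic alpha-chymotrypsin, 1 mg/mL stock in 50 mM Tris-HCl/100 mM NaCl/1 mM CaCl2, pH 7.8. Enzyme was preincubated with test sample in DMSO at 37 °C for 10 min. Then N-succinyl-Gly-Gly-Phe-p-nitroanilide was added at 0.75 mM final (≈Km). Absorbance rise at 405 nm was read every 5 min for 30 min. Samples were log/2 dilutions from 1 mM to 100 pM stocks, in triplicate, with PMSF as positive control.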

[2] = Inhibition of pig elastase; design: species or system Sus scrofa
How it was run: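 Porcine pancreatic elastase, 75 µg/mL stock in Tris-HCl pH 8.0. Enzyme was preincubated with test sample (5% DMSO final) at 30 °C for 20 min. Then N-succinyl-Ala-Ala-Ala-p-nitroanilide was added at 1.5 mM final (Km). Absorbance increase at 405 nm was read every 5 min for 30 min. Dilution series in DMSO ran from 1 mM to 100 pM, in triplicate, with PMSF as positive control.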

Sus scrofa = species on record: Sus scrofa; test: Inhibition of pig trypsin up to 30 uM
How it was run: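 Porcine pancreatic trypsin was run as the chymotrypsin assay: 50 mM Tris-HCl/100 mM NaCl/1 mM CaCl2, pH 7.8, with 10 min preincubation with sample in DMSO at 37 °C. Nα-benzoyl-DL-arginine-4-nitroanilide was the substrate. Absorbance at 405 nm was followed every 5 min for 30 min. Tests were done in triplicate, with PMSF as positive control.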

SMILES	pIC50 [1]	pIC50 [2]	Activity (Sus scrofa)
C/C=C1\NC(=O)[C@@H](NC(=O)[C@H](CCC(N)=O)NC(=O)CCC)[C@@H](C)OC(=O)[C@H](C(C)C)NC(=O)[C@H](Cc2ccc(O)cc2)N(C)C(=O)[C@H](Cc2ccccc2)N2C(=O)[C@H](CC[C@H]2O)NC1=O [SOMAMIDE B]	5.38	8.02	inactive
C/C=C1\NC(=O)[C@@H](NC(=O)[C@H](CCc2ccc(O)cc2)NC(=O)[C@H](C)NC(=O)[C@H](O)COS(=O)(=O)O)[C@@H](C)OC(=O)[C@H](C(C)C)NC(=O)[C@H](Cc2ccc(O)cc2)N(C)C(=O)[C@H](Cc2ccccc2)N2C(=O)[C@H](CC[C@H]2OC)NC1=O [LYNGBYASTATIN 6]	5.60	8.48	inactive
C/C=C1\NC(=O)[C@@H](NC(=O)[C@H](CCc2ccc(O)cc2)NC(=O)[C@H](C)NC(=O)[C@H](O)CO)[C@@H](C)OC(=O)[C@H](C(C)C)NC(=O)[C@H](Cc2ccc(O)cc2)N(C)C(=O)[C@H](Cc2ccccc2)N2C(=O)[C@H](CC[C@H]2O)NC1=O [LYNGBYASTATIN 5]	5.55	8.49	inactive
C/C=C1\NC(=O)[C@@H](NC(=O)[C@H](CCC(N)=O)NC(=O)CCCCC)[C@@H](C)OC(=O)[C@H](C(C)C)NC(=O)[C@H](Cc2ccc(O)cc2)N(C)C(=O)[C@H](Cc2ccccc2)N2C(=O)[C@H](CC[C@H]2O)NC1=O [LYNGBYASTATIN 7]	–	–	inactive

Reference: ChEMBL document CHEMBL1141316, “Lyngbyastatins 5-7, potent elastase inhibitors from Floridian marine cyanobacteria, Lyngbya spp” (J Nat Prod, 2007)
